LMPTP inh: blocks human LMPTP phosphatase. P24666. recombinant LMPTP-A, OMFP fluorogenic substrate, fluorescence intensity. inhibition, % at 20 µM. actives 0.22% (n = 360,000). AID 651560;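 active = compounds that cut the enzyme signal by at least half of the control window in the single-dose screen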
Target sequence (P24666 whole entry, looked up): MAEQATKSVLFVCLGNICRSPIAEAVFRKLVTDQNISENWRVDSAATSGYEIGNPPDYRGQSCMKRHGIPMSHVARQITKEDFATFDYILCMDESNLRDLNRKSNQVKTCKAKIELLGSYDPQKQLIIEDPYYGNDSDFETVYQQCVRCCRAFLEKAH
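Test system – LMPTP-A phosphatase enzyme · Quantity – 0.625 nM LMPTP-A final · Reagent – OMFP substrate, 400 µM final · Dosing – one test concentration per compound, 20 µM, with 3% DMSO overall · Timing – 50 min enzyme reaction at room temperature, protected from light · Detection – fluorescence intensity · Controls – substrate-only low control, DMSO enzyme-plus-substrate high control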
SUMO1 PPI mod: modulators of human SUMO1-mediated protein-protein interactions; P63165; SUMO1 binding to a labelled peptide, TR-FRET, 1 h; inhibition, % at 20 µM; actives 0.33% (n = 360,000); AID 602429; in the data active = inhibition above about 37%
Target sequence (P63165 whole entry, looked up): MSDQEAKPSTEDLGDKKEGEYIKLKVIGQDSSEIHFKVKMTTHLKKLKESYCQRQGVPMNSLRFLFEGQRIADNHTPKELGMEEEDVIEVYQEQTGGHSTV
DNMT1 block: inhibitors of human DNMT1; P26358; DNMT1 molecular beacon, Hinp1I cleavage, fluorescence; inhibition (reported as % activation of signal), % at 10 µM; actives 0.83% (n = 360,000); AID 588458; in the data active = inhibition above about 50%
Scp1 inh: inhibitors of human Scp-1 phosphatase; Q9GZU7; Recombinant Scp1, phosphopeptide, malachite green phosphate absorbance; inhibition, % at 20 µM; actives 0.88% (n = 340,000); AID 493091;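 active = inhibition above about 50% at 20 µM, limit read from the data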
Target sequence (Q9GZU7 76-261 limits assumed): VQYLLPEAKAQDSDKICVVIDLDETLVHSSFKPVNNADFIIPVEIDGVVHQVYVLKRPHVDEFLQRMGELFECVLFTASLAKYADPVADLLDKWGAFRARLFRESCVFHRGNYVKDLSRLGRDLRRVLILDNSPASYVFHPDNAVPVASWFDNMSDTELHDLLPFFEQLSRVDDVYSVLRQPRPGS
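System: truncated SCP-1 phosphatase (76-261aa); medium: Tris acetate buffer pH 5.5 with MgCl2 and Tween-20; incubation: 45 min room-temperature reaction, 5 min colour, 30 min stabiliser; compound: single 20 µM dose, 1% DMSO; reagent: Phosphorylated 17-residue peptide substrate; read-out: % inhibition at 20 µM; technique: colorimetric free-phosphate detection, absorbance 630 nm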
STEP block: STEP (human) phosphatase inhibition | P54829 | recombinant STEP, OMFP fluorogenic substrate, fluorescence | inhibition, % at 20 µM | actives 0.25% (n = 360,000) | AID 588621;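 active = inhibition at 20 µM, scaled per plate between control wells, above about 37%, limit read from the data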
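Test system: STEP tyrosine phosphatase / Reagent: OMFP at 25 µM / Doses: 20 µM, 1% DMSO / Read-out: percent inhibition scaled to no-enzyme and uninhibited-enzyme controls, plate-pattern corrected / Detection: FITC-channel fluorescence of OMFP product / Medium: Bis-Tris buffer pH 6.0, 2.5 mM DTT, 0.005% Tween 20 / Schedule: 20 min at room temperature, dark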
Scp-1 conf: confirmation of human Scp-1 phosphatase inhibitors; shares compounds with Scp1 inh; inhibition, % at 20 µM; actives 61% (n = 2,500); recombinant SCP-1 catalytic domain, phosphate release, malachite green absorbance
MG interference: interferes with malachite green readout, flagging false Scp-1 hits; shares compounds with Scp1 inh; Colorimetric interference counterscreen, malachite green absorbance 630 nm; apparent inhibition (interference), % at 20 µM; 2,500 tested, under 10 active; AID 540313;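 also: compounds added after enzyme reaction finished so only phosphate colour detection is probed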
Scp-1 Tm shift: binds human Scp-1, shifting its melting temperature; thermal shift relative to vanadate control, % at 40 µM; shares compounds with Scp1 inh; actives 25% (n = 1,500); Recombinant SCP1, Sypro Orange thermal shift Tm; AID 540329;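 active = substances whose mean melting-temperature shift, as a percentage of the reference inhibitor's shift, reaches about 5.3%, limit read from the data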
A number is an active result; n = inactive; x = no result given. Hits are enriched below; roughly 1.8% of the tested compounds scored in any of these assays.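 The calls were made as follows, unless noted: active = inhibition of at least 30% at 20 µM; inactive = the rest.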

SMILES | LMPTP inh | SUMO1 PPI mod | DNMT1 block | Scp1 inh | STEP block | Scp-1 conf | MG interference | Scp-1 Tm shift
O=C1NC(=S)SC1=Cc1cccs1 | n | n | n | 53.1 | n | n | n | x
O=C(c1cc(-c2ccccc2)nc2ccccc12)N1CCCC1 | n | n | n | n | n | x | x | x
O=C(C(=O)N1CCCN(Cc2ccc(F)cc2)CC1)c1ccccc1 | n | n | x | x | x | x | x | x
O=C(C[C@H]1C[C@H](C(=O)N2CCCCC2)[C@@]2(CCc3ccccc3)c3[nH]c4ccc(Cl)cc4c3CCN2C1=O)NCCc1ccccn1 | n | n | n | n | n | x | x | x
CCOC(=O)c1ccc(/C=C2/C=C(c3ccccc3)N(c3ccc(Cl)c(C(=O)O)c3)C2=O)cc1 | n | n | n | 52 | n | 72 | n | n
C[n+]1ccccc1/C=C/c1ccc(C#N)cc1 | n | n | n | 99 | n | 89 | n | n
NC(N)=NCCCC(NC(=O)c1ccccc1)C(=O)Nc1ccc2ccccc2c1 (configuration not stated) | n | n | n | n | n | x | x | x
O=C(O)/C=C/C(=O)Nc1cccc2cccnc12 | n | n | n | n | n | x | x | x
O=C(CN1C(=O)C2CCCCC2C1=O)Nc1ccccc1N1CCCC1 (configuration not stated) | n | n | n | 62.3 | n | n | n | x
CCc1cc(=O)oc2cc(C)c(CN3CCCCC3)c(O)c12 | n | n | n | n | n | x | x | x
COc1cc(/C=C2\C(=N)N3N=C(S(C)(=O)=O)SC3=NC2=O)ccc1OCCOc1ccccc1C | n | n | n | 51 | n | 57 | n | 12
Cc1ccc(NC(=O)CCc2nnc3ccc(NCc4ccco4)nn23)nc1 | n | n | n | n | n | x | x | x
C[C@H](CO)N1C[C@H](C)[C@@H](CN(C)S(=O)(=O)c2ccccc2)Oc2ccc(NC(=O)C3CC3)cc2C1=O | n | n | n | 62 | n | n | n | x
C[N+]12CCCCC1[C@@H](CO)CCC2 (some centres not stated) | n | n | n | 55 | n | n | n | x
Cc1ccc(-c2ccc(C(=O)Nc3ccccc3)o2)c2ccccc12 | n | n | n | n | n | x | x | x
COC(=O)[C@]12CCCCC=C1N(Cc1ccccc1)C(=O)[C@H](CC(=O)NCc1cccs1)C2 | n | n | x | x | x | x | x | x
N#Cc1ccsc1NC(=O)COC(=O)C1=NNC(=O)CC1 | 61.8 | 38.1 | n | 70.8 | n | 49.1 | n | n
CC1(c2ccc(F)cc2)OC(=O)c2c1ccc1ccccc21 (configuration not stated) | n | n | n | x | n | x | x | x
CCOC(=O)c1sc(NC(=O)Nc2ccccc2F)nc1C | n | n | n | n | n | x | x | x
CC(C(=O)NCc1ccccc1)n1c(-c2ccc3c(c2)CCO3)nc2ccccc21 (configuration not stated) | n | n | x | x | x | x | x | x
Fc1ccc(-c2nc3c4ccccc4ccn3c2Cc2cccc(Cl)c2)cc1 | n | n | n | x | n | x | x | x
Cc1scc(C(=O)N2CCN(c3ccc(Cl)cc3)CC2)c1C | n | n | n | n | n | x | x | x
O=C(NC(=S)Nc1ccc2oc(=O)ccc2c1)c1cccc(Cl)c1 | n | n | n | n | n | x | x | x
CCN1C[C@@H]2[C@@H]3C(=O)N(Cc4ccccc4)C(=O)[C@@H]3[C@](CC)(C(=O)OC)N2C1=NCc1ccccc1 | n | n | n | n | n | x | x | x
COc1cc(/C=C2/CC/C(=C/c3ccc(O)c(OC)c3)C2=O)ccc1O | n | n | n | n | n | x | x | x
SMILES | LMPTP inh | SUMO1 PPI mod | DNMT1 block | Scp1 inh | STEP block | Scp-1 conf | MG interference | Scp-1 Tm shift
CCc1ccccc1NC(=O)CNC(=O)CCc1nc2sc3c(c2c(=O)[nH]1)CCCC3 | n | n | n | 70 | n | 66 | n | n
O=C(Cc1ccccc1)Nc1cccc(-c2nc3ncccc3o2)c1 | n | n | n | 68 | n | n | n | x
CN(C)C(=O)c1cccc(-c2cccc(-c3nc(C(=O)NCc4ccccc4)cc4c3[C@@H](CCO)N(S(=O)C(C)(C)C)C4)c2)c1 (some centres not stated) | n | n | n | x | n | x | x | x
O=C(Nc1cnns1)Oc1ccccc1 | n | n | n | x | n | x | x | x
Cc1ccc(Cl)cc1NC(=O)CN1C(=O)NC(C)(C2CC2)C1=O (configuration not stated) | n | n | n | n | n | x | x | x
CSCCC(NS(=O)(=O)c1ccc(C)cc1)C(=O)N1CC=C(c2ccccc2)CC1 (configuration not stated) | n | n | n | n | n | x | x | x
c1cc(-c2ccc3nncn3c2)ccc1CN1CCOCC1 | n | n | n | x | n | x | x | x
NS(=O)(=O)c1ccc(CCNC(=O)c2ccc3nccnc3c2)cc1 | 55 | n | n | 99 | n | 76 | n | n
CCOc1ccccc1NC(=O)C(NCC1(N2CCCCC2)CCCCC1)c1ccccc1 (configuration not stated) | n | n | n | 65 | n | n | n | x
O=C1C(=O)N(CCO)C(c2ccccc2)/C1=C(\O)c1ccccc1 (configuration not stated) | n | n | n | 57 | n | n | n | x
O=C(CCN1C(=O)S/C(=C\c2ccc(Cl)cc2)C1=O)Nc1ccc(C(=O)O)cc1 | n | n | n | 80 | n | 72 | n | n
O=c1c2ccccc2sn1-c1cc(S(=O)(=O)N2CCOCC2)ccc1N1CCCC1 | n | n | n | 88 | n | 55 | n | n
O=C(COc1ccc(/C=N/NC(=O)c2ccccc2Br)cc1)Nc1ccccc1 | n | n | n | n | n | x | x | x
C[C@@H]1CN([C@H](C)CO)C(=O)c2cc(Br)cnc2O[C@@H]1CN(C)C(=O)CC1CC1 | n | n | n | x | n | x | x | x
O=C(CN1CCN(Cc2ccc(F)cc2)C1=O)NC1CCCC1 | n | n | n | n | n | x | x | x
CC(=O)c1c(O)cc(=O)n(-c2ccccc2)c1-c1ccc(Cl)cc1 | n | n | n | n | n | x | x | x
CC(C)OCCCNC(=O)C1CCN(S(=O)(=O)N2CCCCC2)CC1 | n | n | n | n | n | x | x | x
CSc1nc2nccc(-c3ccc(Cl)cc3)n2n1 | n | n | n | 84 | n | 71 | n | n
Cc1ccc[n+](CC(=O)Nc2ccc(Cl)c([N+](=O)[O-])c2)c1 | n | n | n | 84 | n | n | n | x
